HSV augment – enhancers of HSV replication in host cells, fold increase, host cell viability. HSV replication augmentation in cells. maximum fold increase. actives 0.005% (n = 220,000). AID 1956, 2009; in the data active = maximum fold increase above about 1.5; tested in PC3 cells
HSF1 inh – HSF1 inhibitors in luciferase reporter cells, primary screen, cell-based, NIH3T3, luminescence. NIH3T3-HGL HSE-luciferase, MG132-induced, luminescence 8 h; stronger effect = lower value. activity change, negative = inhibition, % at 7.5 µM (by protocol). actives 0.77% (n = 300,000);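 active = more than half of replicate wells show activity change below -50%, luminescence cut by over half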;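 note: luciferase reports HSF-1 transcriptional activity via heat shock element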
HSF1 activator – HSF-1 activators, primary screen, NIH3T3-HGL cells, MG132 stress, luminescence, single point. actives 1.7% (n = 300,000). NIH3T3-HGL HSF-1 luciferase reporter, 8 h; 100% = twice DMSO control signal. activation, % at 9 µM;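 active = mean replicate activation of at least 50% with a set share of replicates each reaching 50%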
Hsp70 act – Hsp70 transcriptional activators, primary screen, cell-based, HeLa, Hsp70 promoter luciferase, luminescence, 10 µM. activation, % at 10 µM. actives 0.04% (n = 200,000). AID 1203, 2008. HeLa Hsp70 promoter luciferase reporter; scaled: vehicle 0, proteasome-inhibitor control 100%;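 active = activation above the mean across all tested compounds plus 3 SD, cutoff set per campaign, cut at about 5.5% in these data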
Mdm2 ligase inh – MDM2-luciferase reporter signal enhancers, primary screen, MDM2 E3 ligase inhibitor project, cell-based, luminescence, 1536-well | E3 ubiquitin-protein ligase Mdm2 (Homo sapiens), Q00987 | cell-based MDM2 ubiquitination luciferase reporter, 2 h; 0 = plate control, 100 = twice control, blank-subtracted | signal enhancement, % at 5 µM | actives 0.11% (n = 210,000) | AID 1230, 2008;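 active = signal enhancement of 30% or more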;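 note: luminescence tracks abundance of the self-degrading MDM2-luciferase fusion protein; higher signal means inhibition of MDM2 E3 ligase activity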
Target sequence (Q00987 whole entry, looked up, the tested form may be a part): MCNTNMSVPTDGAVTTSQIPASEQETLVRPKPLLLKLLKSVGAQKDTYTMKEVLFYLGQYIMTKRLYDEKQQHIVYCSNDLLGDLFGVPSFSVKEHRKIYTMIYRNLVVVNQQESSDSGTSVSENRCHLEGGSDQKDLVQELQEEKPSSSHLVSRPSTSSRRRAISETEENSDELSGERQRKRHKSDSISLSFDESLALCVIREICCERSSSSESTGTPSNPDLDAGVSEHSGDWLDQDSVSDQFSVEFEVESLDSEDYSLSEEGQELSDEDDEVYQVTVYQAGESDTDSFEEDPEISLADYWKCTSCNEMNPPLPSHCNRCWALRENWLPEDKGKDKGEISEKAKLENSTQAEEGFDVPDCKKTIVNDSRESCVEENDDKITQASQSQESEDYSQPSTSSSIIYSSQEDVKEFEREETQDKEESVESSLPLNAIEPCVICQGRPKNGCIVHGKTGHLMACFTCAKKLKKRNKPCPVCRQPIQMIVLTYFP
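test system = mammalian cells stably expressing self-ubiquitinating, self-degrading MDM2 E3–luciferase fusion | quantity = 2000 cells/well | incubation = cell settling 4 h, compound treatment 2 h, both 37 °C | signal = luminescence with SteadyLite reagent, 15 min at room temperature | evaluation = % enhancement relative to plate controls after blank subtraction | benchmarks = plate controls and plate blanks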
Rad51 HR inh – human RAD51 strand exchange inhibitors, primary screen, biochemical, fluorescence; DNA repair protein RAD51 homolog 1 (Homo sapiens), Q06609; hRad51 DNA strand exchange, fluorescence dequenching; inhibition, % at 10 µM; actives 0.085% (n = 200,000); AID 1385, 2008;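 active = inhibition above 40% at the single screening dose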
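Material: human Rad51–ssDNA filaments; Probe or stimulus: labelled 47-mer dsDNA for strand exchange; Doses: single 10 µM dose; Incubation: 37 °C 15-min filament assembly, 30-min compound preincubation, 15-min exchange; Technique: FRET fluorescence dequenching, excitation 485 nm, emission 520 nm; Measure: Fluorescence-based percent inhibition, control- and blank-normalised; Benchmarks: plate control and blank wells.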
Numbers stand for hits; 0 = inactive; ? = inconclusive; - = no result shown. The list is not random: actives were taken first. Their share in the collection is about 2.6%.

SMILES	HSV augment	HSF1 inh	HSF1 activator	Hsp70 act	Mdm2 ligase inh	Rad51 HR inh
CCOc1ccc(N2C(=O)/C(=C\c3ccc(O)c(OC)c3)S(=O)(=O)C2c2cccc([N+](=O)[O-])c2)cc1 (configuration not stated)	0	0	112	0	0	0
CC(=O)c1ccc(NC(=O)C2C3C=CC(O3)C2C(=O)O)cc1 (configuration not stated)	-	0	58	-	-	-
O=C(NC(=S)Nc1ccc2oc(=O)ccc2c1)c1cc2ccccc2o1	0	-84	0	-	0	0
Cc1noc2ncnc(Sc3ccc(Br)cc3)c12	0	0	153	0	0	0
COc1ccccc1OCc1nnc(SCC(=O)N2CCCCC2)o1	-	0	0	-	-	-
CC(=O)Nc1ccc(S(=O)(=O)Nc2nccc(/C=C/c3ccc(Cl)cc3)n2)cc1	0	0	0	0	0	-
Cc1ccc(/C=N/Nc2nncn2N)cc1	-	0	74.4	-	-	-
CCOc1ccc(CNC(=O)CCS(=O)(=O)c2ccc3c(c2)oc(=O)n3C)cc1	-	-76.2	0	-	-	-
CCCC(=O)Nc1ccc(Cl)c(NC(=O)c2cccnc2)c1	0	-86.7	0	0	0	0
COCc1ccc(C(=O)N(C)C2CCCN(Cc3ccccc3F)C2)o1 (configuration not stated)	-	0	0	-	-	-
C=C1CCC[C@]2(C)C[C@H]3OC(=O)C(CNCC(C)C)[C@H]3CC12 (some centres not stated)	-	0	68.0	-	-	-
CCOc1ccc(-n2cc(-c3ccc(OC)c(OC)c3)[nH]c2=S)cc1	0	0	55.4	0	0	0
CC1(C)c2ccccc2-n2c1cc1oc(=O)cc(O)c1c2=O	0	0	0	-	0	0
CC(=O)Nc1nc(-c2ccc3ccccc3c2)cs1	-	0	87	-	-	-
COc1cc2nc(CSc3nc(-c4ccc(F)cc4)cs3)[nH]c(=O)c2cc1OC	0	0	66.7	0	0	0
CCOCCCNC(=S)Nc1ccc2nc(N3CCOCC3)cc(C)c2c1	-	0	125.4	-	-	-
COc1ccccc1NS(=O)(=O)c1ccc2ccccc2c1	-	0	0	-	-	-
COc1ccc(NC(=O)CC23CC4CC(CC(C4)C2)C3)cn1	0	0	0	0	0	0
O=C(Nc1cc(Cl)ccc1O)c1snnc1-c1ccccc1	0	0	0	0	0	0
O=C(CN1C(=O)NC2(CCOc3ccccc32)C1=O)c1ccc(Br)cc1 (configuration not stated)	-	0	0	-	-	-
Cc1cc(NC(=O)CSc2nnc(-c3ccncc3)n2C)n(-c2ccccc2)n1	0	0	0	-	0	0
Cc1cc(C(=O)CSc2nncs2)c(C)n1-c1c(C)n(C)n(-c2ccccc2)c1=O	0	0	0	0	0	0
CCCOc1ccc(/C=N/NC(=S)Nc2ccccc2[N+](=O)[O-])c(O)c1	0	-90.4	0	0	0	0
Cn1c(=O)c([N+](=O)[O-])c(Cl)c2ccccc21	0	-73	0	0	0	0
NS(=O)(=O)c1ccc(CCNC(=O)c2ccc(Br)s2)cc1	0	0	0	0	0	0
SMILES	HSV augment	HSF1 inh	HSF1 activator	Hsp70 act	Mdm2 ligase inh	Rad51 HR inh
Cc1cc(NC(=O)CSC2=NS(=O)(=O)c3ccccc3N2)no1	-	0	0	-	-	-
CCOC(=O)C1(Cc2cccc(OC)c2)CCCN(C(=O)c2cc(C)oc2C)C1 (configuration not stated)	-	0	0	-	-	-
CN1/C(=C/C(=O)c2nc(S(C)(=O)=O)ncc2Cl)C(C)(C)c2ccccc21	0	-91.8	0	0	0	0
CCOc1cc(CNc2ccc3c(c2)OCCO3)cc(Br)c1OCC(N)=O	0	-73.5	0	0	0	0
COc1ccccc1-c1cc(C(=O)NC2CCCC2)no1	-	0	0	-	-	-
Cc1cc(C)n2cc(COc3ccc4ccccc4c3)nc2n1	0	0	67	0	0	-
COc1ccc(CNC(=O)CN2C(=O)C(C)N(c3ccc(C)cc3)C2=O)cc1 (configuration not stated)	-	0	53.9	0	0	-
Cc1ccc2nc(NCc3ccccc3)c(C=O)c(=O)n2c1	0	0	90.3	0	0	0
COc1cc(C2C(C#N)=C(N)OC3=C2C(=O)CCC3)c([N+](=O)[O-])cc1OC (configuration not stated)	?	-77	0	0	0	0
CCOc1ccc(S(=O)(=O)NCc2cccs2)cc1	0	0	0	0	0	0
CCOC(=O)C1=C(COC(=O)/C=C/c2ccc(OC)cc2OC)NC(=O)NC1C (configuration not stated)	-	0	0	-	-	-
COc1cccc2c1C(=O)c1c(O)c3c(c(O)c1C2=O)C[C@@](O)(C(C)=O)C[C@@H]3O[C@H]1C[C@H](N)[C@H](O)[C@H](C)O1	-	-	-	12.2	-	-
O=C(NCC(c1ccco1)N1CCc2ccccc2C1)C(=O)Nc1ccccc1F (configuration not stated)	-	0	0	-	-	-
COc1cccc(NC=C2C(=O)OC3(CCCCC3)OC2=O)c1	0	0	58.8	0	0	0
O=C(O)CSc1cc(NS(=O)(=O)c2ccc(Br)cc2)c2ccccc2c1O	-	0	114	-	-	-
CCCOc1ccc(/C=N/Nc2ccc(C(=O)O)cc2)c(OCCC)c1	0	-56.4	0	0	0	0
Clc1ccccc1OCc1nc(-c2ccccn2)no1	-	0	59.8	0	0	-
O=S(=O)(Cc1noc(-c2ccccc2Cl)n1)c1ccccn1	0	0	61.2	-	0	0
O=C(Cn1cnc2ccccc2c1=O)Nc1ccc(S(=O)(=O)N2CCCC2)cc1	0	0	0	0	0	0
O=C(CSc1nnc(SCc2ccc(Cl)cc2)s1)N/N=C/c1c(Cl)cccc1Cl	-	0	60	0	0	0
COc1ccccc1C(=O)NC(=S)Nc1ccccc1N1CCCC1	-	-58	0	-	-	-
COc1ccccc1-c1cc(C(F)(F)F)nc(N2CCCC2)n1	0	0	0	0	0	0
COCCCNC(=O)CC(NS(=O)(=O)c1ccc(OC)cc1)c1ccc(OC)cc1 (configuration not stated)	0	0	0	0	0	0
Cc1ccc(O)c(NC(=O)Cc2ccc3ccccc3c2)c1	-	0	161	-	-	-
COc1ccccc1NS(=O)(=O)c1ccc(Cl)c(NC(=O)C(C)N2C(=O)c3ccccc3C2=O)c1 (configuration not stated)	0	0	0	0	0	0
CN(CCOc1ccccc1)C(=O)C1CCC(=O)N(CCc2ccc(Cl)cc2)C1 (configuration not stated)	-	0	59	-	-	-
CN(c1ccccc1)S(=O)(=O)c1ccc(C(=O)OCC(=O)NCc2cccs2)cc1	0	0	0	-	-	0
COCc1cc(CNC(=O)C2CCC(=O)N(Cc3ccccc3F)C2)[nH]n1 (configuration not stated)	-	0	0	-	-	-
